# Compounds with a hit are over-represented: about 2.7% of the library has one in this group of screens.
# Wee1 stabilizer: blocks degradation of human Wee1 kinase. HeLa Luc-Wee1K328M stability, luciferase luminescence; 100% = proteasome inhibitor MG132 effect. AID 1321. 220,000 tested, 1.2% active. reporter increase, % at 5 µM;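 active = activation above the mean of all tested compounds plus 3 SD, set per screening run, cut at about 8.8% in these data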;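 note: cells exposed to compound for 20 h before luminescence read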
# Hck-Nef inh: blocks Nef-activated human Hck kinase. Recombinant Hck-YEEI plus Nef, Z-Lyte FRET kinase assay. 220,000 tested, 0.68% active. inhibition, % at 20 µM. P08631;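 active = Hck-Nef kinase inhibition above about 50%, limit read from the data; inactive = inhibition below that limit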
# TbHK1 inh: blocks Trypanosoma brucei hexokinase 1 activity. recombinant TbHK1, G6PDH-coupled NADH A340. inhibition, % at 10 µM. 220,000 tested, 0.11% active;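 active = inhibition of 50% or more in the single-dose primary screen; inactive = inhibition below 50%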
# MDM2 E3 inh: Mdm2 E3 ligase (human) inhibition | Q00987 | cell-based MDM2 ubiquitination luciferase reporter, 2 h; 0 = plate control, 100 = twice control, blank-subtracted | signal enhancement, % at 5 µM | 210,000 tested, 0.11% active;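 active = signal enhancement of 30% or more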;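 note: luminescence tracks abundance of the self-degrading MDM2-luciferase fusion protein; higher signal means inhibition of MDM2 E3 ligase activity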
#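 Timing – 2 h compound exposure at 37 °C · Assay system – mammalian cells stably expressing self-ubiquitinating, self-degrading MDM2 E3–luciferase fusion · Amount – 2000 cells seeded into each well · Measure – % luminescence enhancement versus blank-corrected plate control mean · Measured by – SteadyLite luminescence, 15 min reagent step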
# 14-3-3 Bad PPI: disrupts binding of bovine 14-3-3 zeta to phospho-Bad peptide; P63103; TR-FRET 14-3-3zeta/Dy647-pBad peptide displacement, 1 h; inhibition, % at 21.7 µM; 220,000 tested, 0.71% active; AID 781;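 active = inhibition above about 70%, limit read from the data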
# Target sequence (P63103 whole entry, looked up): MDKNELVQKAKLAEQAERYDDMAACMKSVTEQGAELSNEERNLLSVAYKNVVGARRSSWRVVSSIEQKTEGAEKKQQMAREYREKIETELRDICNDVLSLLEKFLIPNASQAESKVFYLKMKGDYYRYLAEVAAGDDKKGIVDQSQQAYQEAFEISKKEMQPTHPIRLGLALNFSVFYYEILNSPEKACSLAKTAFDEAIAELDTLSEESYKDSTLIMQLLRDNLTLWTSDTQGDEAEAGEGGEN
# Numbers stand for hits; i = inactive; nt = no result given; + = active, no number.
SMILES,Wee1 stabilizer,Hck-Nef inh,TbHK1 inh,MDM2 E3 inh,14-3-3 Bad PPI
CSc1nsc(/C=C/Nc2ccc(F)cc2)c1C#N,i,i,i,35.1,i
Cc1ccc(C(=O)Nc2nc(C)c(C)s2)o1,i,i,i,i,i
CCOC(=O)N1CCC(N2CCN(S(=O)(=O)c3ccc([N+](=O)[O-])cc3)CC2)CC1,i,i,i,i,i
CN1CCN(CC(=O)NC2CCCCC2)CC1,i,i,i,i,71
O=C(CSc1nc2ccccc2c(=O)n1NC(=O)c1ccccc1)c1ccc(Cl)cc1,9.3,i,i,i,i
COCCN=c1scc(C)n1/N=C/C1CC2C=CC1C2 (stereo not given),i,i,i,i,i
O=C1OC(c2ccccc2)=C/C1=C\N1CCOCC1,27,i,i,i,i
COCCCNC(=O)CCCn1c(=O)c2ccccc2n(Cc2cccc([N+](=O)[O-])c2)c1=O,i,i,i,i,i
COC(=O)C1CCN(C2CC(=O)N(c3cc(C)cc(C)c3)C2=O)CC1 (stereo not given),i,i,i,i,i
CSc1ccc(NC(=O)c2cccnc2)cc1C#N,8.8,i,i,i,i
COc1ccc(/C=C2/C(=O)ON=C2c2ccccc2)cc1OC,i,i,i,i,i
Cc1ccc(CN(c2ccc(C(=O)N3CCOCC3)cc2)S(C)(=O)=O)cc1,10.0,i,i,i,i
COc1cc2ncnc(NCc3cccc(Cl)c3)c2cc1OC,i,65,i,i,i
N#C/C(=C\c1coc2ccccc2c1=O)C(N)=S,i,i,i,i,i
CN(C)c1nc(Nc2ccc(Cl)cc2)nc(OCC#N)n1,i,i,i,nt,i
O=C(O)CCSCCCN1C(=O)c2cccc3cccc(c23)C1=O,i,i,i,i,i
CC(CCc1ccccc1)NC(=O)Cc1cccs1 (stereo not given),i,i,i,i,i
C#CCOCCOCCOCCNc1nc(N2CCN(C(=O)[C@H]([C@@H](C)CC)n3cc([C@@H](N)CC(C)C)nn3)CC2)nc(N2CCN(C(=O)[C@H](CCCCN)n3cc([C@@H](N)CO)nn3)CC2)n1,9.2,i,i,nt,i
CCN(CC)C(=O)C1CCCN(Cc2ccccc2C(F)(F)F)C1 (stereo not given),i,i,i,i,71
Cc1cc(C)nc(NC(=O)c2cccc(Cl)c2)n1,i,i,i,i,i
O=C(Nc1ccc2oc(-c3ccc(Cl)c(Cl)c3)nc2c1)c1ncn[nH]1,i,i,i,i,75
N#Cc1c(NCCCO)nc(-c2ccco2)c2c1CCCC2,i,140.5,i,i,i
CC(C)CC(=O)N1CCN(CC2CC=CCC2)CC1 (stereo not given),i,i,i,i,77
COc1ccc(/C=C(\C#N)C(=O)NCC(c2ccc(F)cc2)N2CCOCC2)cc1 (stereo not given),i,i,i,nt,i
O=C(O)CCCC(=O)N1CCCC1,i,i,i,i,i
SMILES,Wee1 stabilizer,Hck-Nef inh,TbHK1 inh,MDM2 E3 inh,14-3-3 Bad PPI
Cc1cc(C)nc(SCc2ccc(C(=O)N/N=C/C3CCCCC3)cc2)n1,i,i,i,i,i
COc1ccc(CCC(C)Nc2cccc(F)c2)cc1 (stereo not given),i,i,i,i,86.2
O=C(CSc1nc2ccccc2c(=O)n1-c1ccc(F)c(Cl)c1)Nc1cccc(S(=O)(=O)N2CCOCC2)c1,i,i,i,i,i
CCNc1nc2nc3ccc(C)cn3c(=O)c2cc1C(=O)NCC1CCCO1 (stereo not given),i,+,i,i,i
COc1ccccc1C(=O)O/N=C(\N)c1ccccn1,9.1,i,i,i,i
Cn1c(=O)[nH]c(=O)c2c1nc(N1CCCC1)n2CC(O)COc1ccccc1 (stereo not given),i,i,i,i,i
C/C(N)=C(\C#N)C(=O)NCc1ccccn1,i,i,i,i,i
CCc1cc2ccc(C)cc2nc1SCC(=O)Nc1cc(C)on1,i,i,i,i,i
C#CCOCCOCCOCCNc1nc(N2CCN(C(=O)[C@H](C)n3cc(CCCN=C(N)N)nn3)CC2)nc(N2CCN(C(=O)[C@H](CCCCN)n3cc(CCCC)nn3)CC2)n1,i,i,i,nt,88.7
N#Cc1ccsc1NC(=O)COC(=O)c1cc2ccccc2cc1O,i,i,i,i,i
O=[n+]1cc(-c2ccccc2)n([O-])c2c1CCC2,9.7,i,i,i,i
CCOc1cc(-c2nc(-c3ccc(OC)cc3)no2)cc(OCC)c1OCC,i,i,i,i,i
CC1(C)CC2(CCO1)OC(=O)CC2C(=O)Nc1c(Cl)cccc1Cl (stereo not given),i,i,i,i,i
CC(C)(C)OC(=O)NCCC(=O)Oc1ccc2ccc(=O)oc2c1,i,73.4,i,i,i
CCN(CC)S(=O)(=O)c1cc(NC(=O)C(C)N2CCN(c3ccccn3)CC2)ccc1C (stereo not given),i,i,i,i,i
N#CC1CC(c2ccccc2)=NN1c1ccccc1[N+](=O)[O-] (stereo not given),10.2,i,i,i,i
CCOc1ccc(NC(=S)NCCCN2CCOCC2)cc1,i,i,i,34.4,i
CCc1ccc(N2CC(C(=O)Nc3cc(C)on3)CC2=O)cc1 (stereo not given),i,i,i,i,i
Cc1ccc2nc3nc(NCC4CCCO4)c(C(=O)NC4CCCCC4)cc3c(=O)n2c1 (stereo not given),i,134,i,i,i
S=C1NCN(CCc2ccccc2)CN1Cc1ccccc1,9.6,i,i,i,i
O=C(O)CSc1nnc(-c2ccc(S(=O)(=O)N3CCCC3)cc2)n1Cc1ccco1,i,i,i,nt,85
Cc1ccc(-c2nc3cc(NC(=O)C(C)C)ccc3o2)cc1C,i,i,i,i,i
O=C(Nc1ccccc1Oc1ccccc1)C1CC1,10,i,i,i,i
CCN(CC)CCOc1ccc(/C(=C(/Cl)c2ccccc2)c2ccccc2)cc1,i,i,i,i,78
CCOC(=O)Nc1c(O)ccc2oc(C)c(-c3ccccc3)c12,i,i,i,i,i
SMILES,Wee1 stabilizer,Hck-Nef inh,TbHK1 inh,MDM2 E3 inh,14-3-3 Bad PPI
O=C(N/N=C/c1c(Cl)cccc1Cl)c1n[nH]c2c1CCCC2,10.0,i,i,i,i
CCN(CCn1cccn1)Cc1c(C(=O)N2CCCCCCC2)nc2ccc(Cl)cn12,i,i,i,i,i
O=C(CN1C2CCC1CC(NC(=O)Nc1ccccc1)C2)NCc1ccco1 (stereo not given),10,i,i,i,i
CC(=O)N(CC(=O)O)c1ccccc1C(=O)O,i,i,i,i,i
CC(C)Nc1nc2ccccc2c(=O)[nH]1,i,i,i,i,90
O=C(Cn1c(-c2cscn2)nc2ccccc21)Nc1ccc2ccccc2c1,11,i,i,i,i
O=C1CN(C(=O)c2ccco2)C(c2ccccc2)c2cc(Cl)ccc2N1 (stereo not given),i,i,i,i,i
O=C(C(c1ccccc1)c1ccccc1)N1CCN(Cc2ccncc2)CC1,i,i,i,i,75.5
O=C(Cn1c(-c2cscn2)nc2ccccc21)Nc1cc(F)ccc1F,i,i,i,i,i
O=C(Cn1ncc(Cl)c(Cl)c1=O)NCC1CCCCC1,i,i,i,80,i
O=C(COc1ccccc1)NCC(=O)N/N=C/c1ccc(O)cc1O,i,i,i,nt,i
Cc1nnc(SCC(=O)Nc2ccccc2)[nH]c1=O,i,i,i,i,i
Cc1cccc(Nc2nc(-c3ccncc3)cs2)c1,i,i,i,i,i
Cc1cccc(C)c1NC(=O)c1cccc(COc2cc(Cl)ccc2Cl)c1,9.0,i,i,i,i
